Measured values as given in PMC3946399 (Molecular pharmaceutics, 2013).
Read-outs that look alike come from different tables or passages of the source.

Columns and labels:
SERCA [1] = assay: Evaluation of synergy in SERCA ATPase assay; assay type: biochemical, rabbit
HL60/MX2 cells [2] = assay type: cell-based; details: ratio of IC50 in HL60 and HL60/MX2
SERCA [3] = details: cited from earlier work
HL60/MX2 cells [4] = assay: cells; assay type: cell-based
SERCA1a = SERCA1a (Oryctolagus cuniculus, UniProt P04191); assay type: biochemical, rabbit; details: for pKATP(reg) / pKATP(cat): pCa 5.4; for pKATP(reg): control 3.30 ± 0.08; for pKATP(cat): control 4.99 ± 0.07
Chain of SERCA1a (P04191 1-994 isoform P04191-2): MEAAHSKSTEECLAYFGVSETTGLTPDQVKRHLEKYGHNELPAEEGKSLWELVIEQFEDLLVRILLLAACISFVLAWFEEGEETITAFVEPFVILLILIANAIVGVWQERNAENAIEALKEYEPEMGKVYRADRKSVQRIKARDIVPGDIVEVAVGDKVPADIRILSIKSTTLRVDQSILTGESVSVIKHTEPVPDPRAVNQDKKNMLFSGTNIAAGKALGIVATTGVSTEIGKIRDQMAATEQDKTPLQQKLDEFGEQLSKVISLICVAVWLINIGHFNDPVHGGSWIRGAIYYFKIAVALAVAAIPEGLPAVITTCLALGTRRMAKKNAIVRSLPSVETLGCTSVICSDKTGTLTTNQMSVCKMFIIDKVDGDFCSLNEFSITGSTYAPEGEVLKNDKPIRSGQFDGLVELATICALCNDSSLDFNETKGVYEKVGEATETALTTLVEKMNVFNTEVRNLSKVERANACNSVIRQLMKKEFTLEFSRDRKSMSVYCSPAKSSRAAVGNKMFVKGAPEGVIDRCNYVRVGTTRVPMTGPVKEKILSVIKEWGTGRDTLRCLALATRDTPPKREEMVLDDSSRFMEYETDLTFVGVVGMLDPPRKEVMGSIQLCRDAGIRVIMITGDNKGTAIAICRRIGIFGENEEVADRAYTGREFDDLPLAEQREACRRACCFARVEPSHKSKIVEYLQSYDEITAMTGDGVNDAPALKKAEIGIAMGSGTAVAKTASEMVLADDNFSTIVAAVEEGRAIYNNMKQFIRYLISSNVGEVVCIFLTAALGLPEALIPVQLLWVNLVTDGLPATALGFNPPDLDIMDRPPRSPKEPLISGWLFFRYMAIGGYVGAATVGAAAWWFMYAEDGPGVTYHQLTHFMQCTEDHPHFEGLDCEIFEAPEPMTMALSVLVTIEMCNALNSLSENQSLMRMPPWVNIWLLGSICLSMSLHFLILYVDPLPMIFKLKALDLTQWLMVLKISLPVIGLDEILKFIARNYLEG
Summary of the method: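 Ca2+-dependent ATPase activity was measured in light SR vesicles from fast-twitch skeletal muscle of New Zealand white rabbits, using an NADH-linked coupled assay. Buffer was 5 mM MgCl2, 100 mM KCl, 1 mM EGTA (free Ca2+ set by EGTA buffering), 0.4 mM NADH, 10 IU/mL LDH, 10 IU/mL PK, 7 ug/mL A23187, 50 mM MOPS pH 7.0. Compounds were added in 1% DMSO final. Runs were at 37 °C in duplicate or triplicate, and rates were taken from A340 decay.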

[5] = in combination with (−)-CXL017 at fixed molar ratio, CI<0.9 synergy

For `CC(C)(C)c1cc(O)c(C(C)(C)C)cc1O` [BHQ, 2,5-di-tert-butylhydroquinone], the “combination index (CI)” value (SERCA [1]; [5]) is listed as 0.15–0.25, the “selectivity for resistant cell line (HL60/MX2 over HL60)” value (“selectivity for resistant cell line” for short) (HL60/MX2 cells [2]) is listed as 7.7 fold and the dissociation constant (SERCA [3]) is listed as “submicromolar”.
For `C/C=C(/C)C(=O)O[C@H]1C(C)=C2[C@H]([C@@H]1OC(=O)CCCCCCC)[C@@](C)(OC(C)=O)C[C@H](OC(=O)CCC)[C@@]1(O)[C@H]2OC(=O)[C@@]1(C)O` [TG, thapsigargin], the “combination index (CI)” value (SERCA [1]; [5]) was 0.4–0.65, the “selectivity for resistant cell line” value (HL60/MX2 cells [2]) was 400 fold and the viability at 0.009375 µM (HL60/MX2 cells [4]; Homo sapiens, HL60/MX2, read-out: cell viability) was 43%. The dissociation constant (SERCA [3]) was “submicromolar”.
For `CCOC(=O)CC1C(C(=O)OCC)=C(N)Oc2ccc(-c3cc(OC)cc(OC)c3)cc21` (single isomer, unassigned; (-)) [(−)-CXL017], the “combination index (CI)” value (SERCA [1]; (−)-CXL017 with each of the known SERCA inhibitors (TG, CPA, BHQ)) was < 0.9 and the cell viability (HL60/MX2 cells [4]; 6.25 µM) was 47%.
For `CC(=O)C1=C(O)[C@@H]2[C@H]3c4c[nH]c5cccc(c45)C[C@H]3C(C)(C)N2C1=O` [CPA, cyclopiazonic acid], the “combination index (CI)” value (SERCA [1]; [5]) is listed as 0.35–0.45, the “selectivity for resistant cell line” value (HL60/MX2 cells [2]) is listed as 17 fold and the dissociation constant (SERCA [3]) is listed as “submicromolar”.
For `CCOC(=O)CC1C(C(=O)OCC)=C(N)Oc2ccc(-c3cc(OC)cc(OC)c3)cc21` (stereo not shown) [CXL017, Ethyl 2-amino-6-(3,5-dimethoxyphenyl)-4-(2-ethoxy-2-oxoethyl)-4H-chromene-3-carboxylate], the IC50 (SERCA1a) was 25 ± 1 µM, the “pKATP(reg)” value (SERCA1a; 10 μM CXL017, varied ATP) was 2.96 ± 0.07 and the “pKATP(cat)” value (SERCA1a; 10 μM CXL017, varied ATP) was 3.92 ± 0.02. The “pKATP(reg)” value (SERCA1a; 30 μM CXL017, varied ATP) was 2.6 ± 0.1, the “pKATP(cat)” value (SERCA1a; 30 μM CXL017, varied ATP) was 3.99 ± 0.02 and the “effect on apparent Ca2+ affinity (pKCa)” value (SERCA1a; 10 or 30 μM CXL017) was “no significant effect”. For the same compound, the “change in Vmax at catalytic and regulatory ATP sites” value (SERCA1a; 10 or 30 μM CXL017, varied ATP, two-site model) was “no significant change”.
